Published values from different studies.
ABL1 F317I non-phosphorylated: Tyrosine-protein kinase ABL1, non-phosphorylated (ABL1, Homo sapiens, UniProt P00519, F317I)
ABL1 T315I non-phosphorylated: Tyrosine-protein kinase ABL1, non-phosphorylated (ABL1, Homo sapiens, UniProt P00519, T315I)
ABL1 E255K phosphorylated: Tyrosine-protein kinase ABL1, phosphorylated (ABL1, Homo sapiens, UniProt P00519, E255K)
ABL1 T315I: Tyrosine-protein kinase ABL1 (ABL1, Homo sapiens, UniProt P00519, T315I)
ABL1 F317I phosphorylated: Tyrosine-protein kinase ABL1, phosphorylated (ABL1, Homo sapiens, UniProt P00519, F317I)
ABL1 H396P phosphorylated: Tyrosine-protein kinase ABL1, phosphorylated (ABL1, Homo sapiens, UniProt P00519, H396P)
ABL1 Q252H phosphorylated: Tyrosine-protein kinase ABL1, phosphorylated (ABL1, Homo sapiens, UniProt P00519, Q252H)
ABL1 phosphorylated: Tyrosine-protein kinase ABL1, phosphorylated (ABL1, Homo sapiens, UniProt P00519)
ABL1 M351T: Tyrosine-protein kinase ABL1 (ABL1, Homo sapiens, UniProt P00519, M351T)
ABL1 non-phosphorylated: Tyrosine-protein kinase ABL1, non-phosphorylated (ABL1, Homo sapiens, UniProt P00519)
ABL1 M351T phosphorylated: Tyrosine-protein kinase ABL1, phosphorylated (ABL1, Homo sapiens, UniProt P00519, M351T)

CNC(=O)Nc1ccc2c(c1)[C@@]1(CC2)OC(=O)N(CC(=O)N(Cc2ccc(F)cc2)[C@@H](C)C(F)(F)F)C1=O — remaining binding (Tyrosine-protein kinase ABL1, phosphorylated (ABL1, Homo sapiens, UniProt P00519, Y253F); cell-free assay; competition with immobilised ligand; 1 µM): 100%
c1cncc(-c2cccc(Nc3nccc(NC4CCCCC4)n3)c2)c1 — remaining binding (ABL1 F317I non-phosphorylated; binding; competition with immobilised ligand; 10 µM): 100%
Nc1ncc2c(n1)-c1c([nH]c3ccc(C#CC4CC4)cc13)CCCC2 — remaining binding (ABL1 T315I non-phosphorylated; binding; competition with immobilised ligand; 1 µM): 79%
CCN1CCN(Cc2ccc(C(=O)Nc3ccc(C)c(Oc4ccc5c(c4)CC(=O)N5)c3)cc2C(F)(F)F)CC1 — remaining binding (ABL1 E255K phosphorylated; binding; competition with immobilised ligand; 1 µM): 74%
F[C@@H]1CCN(c2nccc(-c3cnn4ncccc34)n2)C1 — remaining binding (ABL1 T315I; binding; 1 µM): 100%
O=C(N[C@H]1CCCCC/C=C\C2C[C@@]2(C(=O)O)NC(=O)[C@@H]2C[C@@H](Oc3ccncc3)CN2C1=O)OC1CCCC1 (stereo partly shown) — remaining binding (ABL1 F317I phosphorylated; binding; 1 µM): 96%
O=C(c1ccc(Nc2ncc(Cl)c(-c3ccc(Cl)s3)n2)cc1)N1CCC(N2CCCC2)CC1 — remaining binding (Tyrosine-protein kinase ABL1, non-phosphorylated (ABL1, Homo sapiens, UniProt P00519, F317L); binding; competition with immobilised ligand; 1 µM): 65%
CN(C)c1nccc(-c2cnn3ncccc23)n1 — remaining binding (Tyrosine-protein kinase ABL1 (ABL1, Homo sapiens, UniProt P00519, E255K); binding; 1 µM): 60%
O=C(NCC1CCOCC1)c1n[nH]cc1NC(=O)c1c(F)cccc1F — remaining binding (ABL1 H396P phosphorylated; binding; competition with immobilised ligand; 1 µM): 93%
COc1cc(-c2cn(C3CCc4c(F)cccc4N(CC(F)(F)F)C3=O)nn2)ccc1-n1cnc(C)c1 (stereo not shown) — remaining binding (ABL1 Q252H phosphorylated; cell-free assay; competition with immobilised ligand; 1 µM): 100%
CC(C)(C)c1ccc(-c2nc(CBr)nn2-c2cccc(O)c2)cc1 — remaining binding (ABL1 phosphorylated; cell-free assay; competition with immobilised ligand; 10 µM): 85%
C[C@@H](c1ccc(-n2cnc3c(N)ncnc32)cc1)N1CCc2nn(C)c(Cc3ccccc3)c2C1=O — remaining binding (ABL1 Q252H phosphorylated; binding; competition with immobilised ligand; 0.1 µM): 72%
CN(C)c1nccc(-c2cnc3ncccn23)n1 — remaining binding (ABL1 T315I; binding; 1 µM): 52%
CN1CCN(c2ccc(Nc3nccc(-c4cccc([N+](=O)[O-])c4)n3)cc2C(F)(F)F)CC1 — remaining binding (ABL1 M351T; binding; 10 µM): 2.7%
O=C(c1ccc(Nc2ncc(Cl)c(-c3cc4ccccc4s3)n2)cc1)N1CCC(N2CCCC2)CC1 — remaining binding (ABL1 H396P phosphorylated; binding; competition with immobilised ligand; 1 µM): 13%
N#Cc1ccccc1CSc1nnc2c(n1)[nH]c1ccccc12 — remaining binding (ABL1 non-phosphorylated; binding; competition with immobilised ligand; 10 µM): 86%
O=C(Nc1c[nH]nc1C(=O)NC1CCNCC1)c1cc(F)cc(F)c1 — remaining binding (ABL1 T315I non-phosphorylated; binding; competition with immobilised ligand; 1 µM): 100%
O=C(NCCCN1CCOCC1)c1ccc(Nc2ncc(Cl)c(-c3ccc(Cl)s3)n2)cc1 — remaining binding (ABL1 E255K phosphorylated; binding; competition with immobilised ligand; 1 µM): 37%
CCOC(=O)c1cc2cc(-c3cc(C(=O)NCc4ccc(C(=O)O)cc4)nn3C)ccc2[nH]1 — remaining binding (ABL1 H396P phosphorylated; cell-free assay; competition with immobilised ligand; 0.1 µM): 85%
CN1CCN(c2ccc(Nc3nccc(-c4ccccc4)n3)cc2C(F)(F)F)CC1 — remaining binding (Tyrosine-protein kinase ABL1 (ABL1, Homo sapiens, UniProt P00519, Y253F); binding; 10 µM): 16%
N#Cc1ccc(Nc2ccc3[nH]c(=O)[nH]c3c2)c(Cl)c1 — remaining binding (Tyrosine-protein kinase ABL1, phosphorylated (ABL1, Homo sapiens, UniProt P00519, T315I); cell-free assay; competition with immobilised ligand; 1 µM): 93%
COc1cnc(Nc2cccc(S(N)(=O)=O)c2)nc1N1CCN(c2ccccc2)CC1 — remaining binding (ABL1 Q252H phosphorylated; binding; competition with immobilised ligand; 1 µM): 72%
CN1CCN(c2cnc3c(C4CCN(C(=O)c5ccc(OC(F)(F)F)cc5N)CC4)ncnc3c2)CC1 — remaining binding (ABL1 non-phosphorylated; cell-free assay; competition with immobilised ligand; 1 µM): 91%
C[C@H]1CCN(c2nccc(-c3cnn4ncccc34)n2)C1 — remaining binding (ABL1 phosphorylated; binding; 1 µM): 59%
O=C(c1ccc(Nc2nccc(-c3cc4ccccc4s3)n2)cc1)N1CCC(N2CCCC2)CC1 — remaining binding (ABL1 M351T phosphorylated; binding; competition with immobilised ligand; 1 µM): 17%
CC(C)(O)c1cncc(-c2nc3ccc(F)cc3n2C2CC2)c1 — remaining binding (Tyrosine-protein kinase ABL1, non-phosphorylated (ABL1, Homo sapiens, UniProt P00519, H396P); cell-free assay; competition with immobilised ligand; 1 µM): 85%
O=C(NCCCN1CCOCC1)c1ccc(Nc2nccc(-c3cc4ccccc4s3)n2)cc1 — remaining binding (ABL1 M351T phosphorylated; binding; competition with immobilised ligand; 1 µM): 49%
C=CC(=O)N1CCC(C(=O)NCC(=O)N2CCN(c3nc(-c4cnc(N)nc4C(F)F)nc(N4CCOCC4)n3)CC2)CC1 — remaining binding (ABL1 F317I phosphorylated; binding; competition with immobilised ligand; 1 µM): 94%
CNC(=O)c1ccc(Nc2ncc(C(F)(F)F)c(NCc3nccnc3N(C)S(C)(=O)=O)n2)cc1 — remaining binding (ABL1 non-phosphorylated; cell-free assay; competition with immobilised ligand; 0.1 µM): 88%
N[C@@H]1CCN(c2nccc(-c3cnn4ncccc34)n2)C1 — remaining binding (ABL1 M351T; binding; 1 µM): 100%
COc1ncc2cc3ccccc3nc2c1C#N — remaining binding (ABL1 F317I phosphorylated; cell-free assay; competition with immobilised ligand; 5 µM): 100%
c1cnn2ncc(-c3ccnc(N4CCC45COC5)n3)c2c1 — remaining binding (Tyrosine-protein kinase ABL1 (ABL1, Homo sapiens, UniProt P00519, Q252H); binding; 1 µM): 69%
CNC(=O)[C@@H]1CC[C@@H](n2c(-c3ccc4cnccc4c3)nc3ccc(C(=O)NCc4cccc(C(N)=O)c4)cc32)C1 — remaining binding (ABL1 T315I non-phosphorylated; binding; competition with immobilised ligand; 1 µM): 100%
Cc1cnn2ncc(-c3ccnc(N(C)C)n3)c2c1 — remaining binding (ABL1 phosphorylated; binding; 1 µM): 81%
Cc1cnc(Nc2ccc(C(=O)N3CCC(N4CCCC4)CC3)cc2)nc1-c1cc2ccccc2s1 — remaining binding (Tyrosine-protein kinase ABL1, non-phosphorylated (ABL1, Homo sapiens, UniProt P00519, Q252H); binding; competition with immobilised ligand; 1 µM): 1.1%
CC1CCCN1c1nccc(-c2cnn3ncccc23)n1 (stereo not shown) — remaining binding (Tyrosine-protein kinase ABL1 (ABL1, Homo sapiens, UniProt P00519, H396P); binding; 1 µM): 80%
COc1cnc(Nc2cccc(S(N)(=O)=O)c2)nc1N1CCN(c2ccccc2)C(=O)C1 — remaining binding (ABL1 F317I non-phosphorylated; binding; competition with immobilised ligand; 1 µM): 89%
